Assay results collected from several papers.
Lines come from different studies, so protocols differ.
Tspo: Translocator protein (Tspo, Rattus norvegicus, UniProt P16257)
HRH2: Histamine H2 receptor (HRH2, Homo sapiens, UniProt P25021)
ADRA1A: Alpha-1A adrenergic receptor (ADRA1A, Homo sapiens, UniProt P35348)

Structure (SMILES)	target	observed	mode	technique	notes	Ki [µM]
C[C@H]1Oc2cc(cnc2N)-c2c(nn(C)c2C#N)CN(C)C(=O)c2ccc(F)cc21	Focal adhesion kinase 1 (PTK2, Homo sapiens, UniProt Q05397)	cell-free assay	–	–	lysate	0.0103
CNc1nc(C#Cc2ccc(Cl)s2)nc2c1ncn2[C@H]1[C@H](O)[C@H](O)[C@]2(C(=O)OCCC3CCCCC3)C[C@H]12	Tspo	ligand displacement	–	radioligand	–	> 10
CNc1nc2cc(OCCCCN3CCC(c4cccc(Cl)c4Cl)CC3)ccc2s1	HRH2	ligand displacement	–	radioligand	–	0.33
CCCCN1CCC(COC(=O)c2ccc(N)c(OCF)c2)CC1	ADRA1A	cell-free assay	–	radioligand	–	> 10
CC[C@H](NC(=O)[C@H](CS(=O)(=O)CC1CC1)N[C@@H](c1ccc(F)cc1)C(F)(F)F)C(=O)C(=O)NC1CC1	Cathepsin S (CTSS, Homo sapiens, UniProt P25774)	enzyme activity	inhibitor	fluorescence	with preincubation	0.00013
CC(C)c1nc2cc(OCCCCN3CCN(c4cccc5c4OCCO5)CC3)ccc2s1	HRH2	ligand displacement	–	radioligand	–	0.24
CN1CC(Oc2cnc(C#N)cc2-c2ccn3nc(NC(=O)C4CC4)cc3c2)C1	Receptor-interacting serine/threonine-protein kinase 2 (RIPK2, Homo sapiens, UniProt O43353)	enzyme activity	inhibitor	–	–	0.095
Oc1cccc(Nc2nc(-c3ccc(F)cc3F)cs2)c1	Kappa-type opioid receptor (Oprk1, Rattus norvegicus, UniProt P34975)	cell-free assay	–	radioligand	–	2.2
CNC(=O)[C@@]12C[C@@H]1[C@@H](n1cnc3c(NC)nc(C#Cc4ccc(Br)s4)nc31)[C@H](O)[C@@H]2O	Tspo	ligand displacement	–	radioligand	–	> 10
COc1ccc2c(c1)C(=O)N(CCN1CCN(c3ccccc3OC)CC1)C2	ADRA1A	ligand displacement	–	radioligand	–	0.0159
CNC(=O)[C@@]12C[C@@H]1[C@@H](n1cnc3c(NC)nc(C#Cc4ccc(F)c(F)c4)nc31)[C@H](O)[C@@H]2O	Tspo	ligand displacement	–	radioligand	–	> 10
CC[Si](C#Cc1ccc2c(c1)C=C([N+](=O)[O-])C(C(F)(F)F)O2)(CC)CC (stereo not shown)	Tspo	cell-free assay	–	radioligand	–	0.5
CCCCC(=O)[C@@]12C[C@@H]1[C@@H](n1ccc3c(NC)nc(C#Cc4ccc(Cl)s4)nc31)[C@H](O)[C@@H]2O	Tspo	ligand displacement	–	radioligand	–	> 10
COc1cccc(OC)c1OCCNCC1COc2ccccc2O1 (stereo not shown)	ADRA1A	ligand displacement	–	radioligand	–	0.00018
CNc1nc(C#Cc2ccc(Cl)s2)nc2c1ncn2[C@@H]1O[C@H](C(=O)OC)[C@@H](O)[C@H]1O	Tspo	ligand displacement	–	radioligand	–	> 10
O=C1c2ccccc2CCN1CCCCN1CCN(c2ccccn2)CC1	ADRA1A	ligand displacement	–	radioligand	–	0.555
